Square brackets hold non-standard residues; d marks the D form. Ends that are not written are not given here. Peptide text beside a SMILES is read from it. pT = C[C@@H](OP(=O)(O)O)[C@H](N)C(=O)O

The target of the assay is T1, SA2-SCC1 (Homo sapiens, UniProt O60216+Q8N3U4).
T1 sequence (Q8N3U4 80-1060): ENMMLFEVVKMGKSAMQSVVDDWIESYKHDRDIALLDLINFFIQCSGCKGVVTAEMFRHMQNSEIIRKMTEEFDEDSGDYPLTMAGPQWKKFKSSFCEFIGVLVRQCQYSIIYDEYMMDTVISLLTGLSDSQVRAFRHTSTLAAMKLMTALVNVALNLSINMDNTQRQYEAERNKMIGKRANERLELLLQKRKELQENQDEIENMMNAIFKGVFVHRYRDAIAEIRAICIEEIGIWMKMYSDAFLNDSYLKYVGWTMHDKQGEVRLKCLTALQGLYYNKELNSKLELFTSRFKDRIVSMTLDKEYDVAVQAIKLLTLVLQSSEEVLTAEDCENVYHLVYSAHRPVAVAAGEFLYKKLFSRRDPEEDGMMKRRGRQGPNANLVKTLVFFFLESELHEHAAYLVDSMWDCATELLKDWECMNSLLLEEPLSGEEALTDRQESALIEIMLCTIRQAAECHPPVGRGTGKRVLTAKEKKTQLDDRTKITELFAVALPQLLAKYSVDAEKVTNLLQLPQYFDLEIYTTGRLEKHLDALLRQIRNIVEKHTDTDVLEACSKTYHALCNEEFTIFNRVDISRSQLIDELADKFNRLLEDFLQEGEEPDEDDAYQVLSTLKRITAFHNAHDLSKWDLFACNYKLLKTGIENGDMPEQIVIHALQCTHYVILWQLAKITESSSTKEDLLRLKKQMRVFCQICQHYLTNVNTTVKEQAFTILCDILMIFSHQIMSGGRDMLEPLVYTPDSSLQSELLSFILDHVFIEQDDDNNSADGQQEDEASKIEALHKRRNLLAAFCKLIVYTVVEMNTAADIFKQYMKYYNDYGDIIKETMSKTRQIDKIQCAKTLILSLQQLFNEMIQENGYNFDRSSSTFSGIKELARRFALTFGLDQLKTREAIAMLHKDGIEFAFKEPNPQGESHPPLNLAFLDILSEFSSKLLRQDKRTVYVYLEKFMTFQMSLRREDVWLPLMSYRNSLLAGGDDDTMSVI
T1 sequence (O60216 281-420): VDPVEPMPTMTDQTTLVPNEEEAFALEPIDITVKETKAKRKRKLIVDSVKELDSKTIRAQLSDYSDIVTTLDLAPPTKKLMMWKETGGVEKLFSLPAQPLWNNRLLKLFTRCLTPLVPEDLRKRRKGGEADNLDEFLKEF
Kind of assay: Isothermal titration calorimetry. As to conditions: ITC, 25°C, one site binding model. The method in brief:
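Recombinant SA2-SCC1 from E. coli BL21(DE3), purified by Co2+ IMAC, MonoQ and Superdex 200. Protein and peptides were dialysed overnight at 4°C against 20 mM Tris pH 7.7, 150 mM NaCl, 0.5 mM TCEP. 50 μM SA2-SCC1 was placed in the cell and titrated with 500 μM peptide in 16 injections. Data were fitted to a one-site model; titrations were repeated three times.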
A general note: Isothermal titration calorimetry measures the heat released or taken up as one component is titrated into another.
Turning to SNDAYNFNLEE [Shugoshin 331-341], the “N (binding stoichiometry)” value is 0.83, the TΔS is -4.02 kcal/mol, the ΔG is recorded as -6.64 kcal/mol and the ΔH is given as -10.67 kcal/mol.
As for `CC(C)C[C@H](NC(=O)[C@H](CC(N)=O)NC(=O)[C@H](Cc1ccccc1)NC(=O)[C@H](CC(N)=O)NC(=O)[C@H](Cc1ccc(O)cc1)NC(=O)[C@H](C)NC(=O)[C@H](CC(=O)O)NC(=O)[C@H](CC(N)=O)NC(=O)[C@@H](N)CO)C(=O)N[C@@H](CCC(=O)O)C(=O)N[C@@H](CCC(=O)O)C(=O)NCC(=O)N[C@H](C(=O)N[C@@H](Cc1c[nH]cn1)C(=O)N[C@@H](CC(C)C)C(=O)N[C@H](C(=O)N1CCC[C@H]1C(=O)N[C@@H](Cc1ccccc1)C(=O)N[C@@H](CCCNC(=N)N)C(=O)O)[C@@H](C)OP(=O)(O)O)C(C)C` [Shugoshin 331-349 (pT346), reference compound] (H-SNDAYNFNLEEGVHL[pT]PFR-OH; N-terminus and C-terminus assumed), the “N (binding stoichiometry)” value worked out at 0.89, the TΔS is recorded as -12.30 kcal/mol, the ΔG is reported as -7.69 kcal/mol and the ΔH was -20.00 kcal/mol.
In the case of NYKIKYFGFDDLSESE [Wapl 447-462], the “N (binding stoichiometry)” value was found to be 1.00, the TΔS is reported as -1.20 kcal/mol, the ΔG is given as -5.60 kcal/mol and the ΔH is on record as -6.81 kcal/mol.
Regarding “DVKLEFFGFEDHETGGDEGGSGSSNYKIKYFGFDDLSESED [Wapl 423-463]”, the “N (binding stoichiometry)” value turned out to be 0.62, the TΔS is on record as -0.54 kcal/mol, the ΔG was -6.11 kcal/mol and the ΔH is recorded as -6.66 kcal/mol.
